These results are taken from ChEMBL document CHEMBL3616446, “Structure activity optimization of 6H-pyrrolo[2,3-e][1,2,4]triazolo[4,3-a]pyrazines as Jak1 kinase inhibitors” (Bioorg Med Chem Lett, 2015).

One series relates to UT7. Description: Selectivity ratio for inhibition of JAK2 in human UT7 cells to inhibition of JAK1 in human TF1 cells. The series is classed as cell-based. In a few lines:
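Cell-based pSTAT read-outs. Jak1: IL-6-stimulated pSTAT3 in TF-1 cells. Jak2: Epo-stimulated pSTAT5 in UT-7 cells. Full-length endogenous Jak at cellular ATP levels. Run in 96-well format, some in 384-well. Ratio = Jak2 cellular value / Jak1 cellular value.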

A short description of series [1]: Metabolic stability in Sprague-Dawley rat microsomes assessed as compound remaining at 1 uM measured at 25 mins. To be noted: read-out: Stability. The series is classed as ADME, Microsome. In outline: (§1)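 Microsomes at 0.25 mg protein with 1 mM NADPH and 1 µM compound, incubated 25 min at 37 °C; % parent remaining at 25 min. Rat: pooled male SD microsomes. Human: pooled male/female microsomes.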

A short description of series [2]: Plasma clearance in Sprague-Dawley rat at 5 mg/kg, iv. The series is classed as ADME, organism-based.
Series [3] can be described thus: Cmax in Sprague-Dawley rat at 10 mg/kg, po. In kind it is ADME, organism-based. Also on record: dose 10 mg/kg, route oral. As to conditions: in vivo.
Series [4] in a line: Metabolic stability in human microsomes assessed as compound remaining at 1 uM measured at 25 mins. In kind it is ADME, Microsome. As to conditions: read-out: Stability. In outline: as §1
The next series concerns Rattus norvegicus. Nature of the series: Antiinflammatory activity in Lewis rat assessed as inhibition of concanavalin A-induced IFNgamma production administered 30 mins prior to concanavalin A challenge measured at 4 hrs by ELISA. Also on record: concentration or dose not given beside the values. In kind it is functional. Background: ELISA stands for enzyme-linked immunosorbent assay.

Series [5] is described as follows: AUC (0 to infinity) in Sprague-Dawley rat at 10 mg/kg, po. The series is classed as ADME, organism-based. On the set-up: dose 10 mg/kg, time infinity, route oral. As to conditions: in vivo.
The nature of series [6]: Oral bioavailability in Sprague-Dawley rat at 10 mg/kg. In kind it is ADME, organism-based. To be noted: in vivo.

Regarding `O=S(=O)(N[C@H]1CC[C@H](c2nnc3cnc4[nH]ccc4n32)CC1)C1CC1`, in the series on UT7, the Selectivity ratio was > 20.

In general, clearance refers to a measure of how efficiently the substance is removed, as volume per time. One may read the Cmax as the peak of the concentration-time curve. The term AUC(0-inf) denotes total exposure, with the tail of the curve extrapolated. What is called bioavailability is dose-corrected exposure relative to a reference, in per cent. In the case of `O=S(=O)(N[C@H]1CC[C@@H](c2nnc3cnc4[nH]ccc4n23)C1)C1CC1`, the remaining at 25 min, 1 µM is 98% in series [1] and 100% in series [4]. Also, in series [2], the clearance is 48.3 mL/min/kg. The Selectivity ratio with UT7 was 17. In series [3], this compound returned a maximum concentration (Cmax) of 230 ng/mL. Besides, the “inhibition (INH)” value in the series on Rattus norvegicus was 55%. The same compound yielded an AUC(0-inf) in series [5] of 1100 ng·h/mL. In series [6], the bioavailability amounted to 29%.

Consider `CCS(=O)(=O)N[C@H]1CC[C@@H](c2nnc3cnc4[nH]ccc4n23)C1`, for which, in series [1], the remaining at 25 min, 1 µM worked out at 100%. The Selectivity ratio with UT7 was found to be 101.

Consider `O=S(=O)(N[C@H]1CC[C@@H](c2nnc3cnc4[nH]ccc4n23)C1)C1CCCCC1`, for which the Selectivity ratio in the series on UT7 was > 75.

The compound `O=S(=O)(N[C@]12CC[C@](c3nnc4cnc5[nH]ccc5n43)(CC1)CC2)C1CC1` had a clearance in series [2] of 51.7 mL/min/kg. Also, the Selectivity ratio in the series with UT7 was 225. Also, in series [3], the Cmax turned out to be 60 ng/mL. Also, the “inhibition (INH)” value in the series with Rattus norvegicus is 31%. Further, the AUC(0-inf) in series [5] was found to be 410 ng·h/mL. The same compound gave a bioavailability in series [6] of 13%.

In the case of `O=S(=O)(N[C@H]1CCC[C@@H](c2nnc3cnc4[nH]ccc4n23)C1)C1CC1` (racemic), in the series on UT7, the Selectivity ratio stood at 9. For the same compound, the Cmax in series [3] turned out to be 10 ng/mL. The “inhibition (INH)” value in the series with Rattus norvegicus was found to be 0%. In addition, the AUC(0-inf) in series [5] came to 50 ng·h/mL.

On to `CCCS(=O)(=O)N[C@H]1CC[C@@H](c2nnc3cnc4[nH]ccc4n23)C1`, for which, in the series on UT7, the Selectivity ratio was > 20.

On to `O=S(=O)(N[C@H]1CC[C@@H](c2nnc3cnc4[nH]ccc4n23)C1)C1CCC1`, for which the remaining at 25 min, 1 µM in series [1] was found to be 80%; in series [4], 85%. The clearance in series [2] was 41.7 mL/min/kg. For the same compound, the Selectivity ratio with UT7 was 227. For the same compound, in series [3], the highest level (Cmax) was 310 ng/mL. The “inhibition (INH)” value in the series with Rattus norvegicus worked out at 40%. Further, the AUC(0-inf) in series [5] was found to be 860 ng·h/mL. This compound returned a bioavailability in series [6] of 32%.

As to `O=S(=O)(N[C@H]1CC[C@@H](c2nnc3cnc4[nH]ccc4n23)C1)c1ccccc1`, the values for the remaining at 25 min, 1 µM in series [1] and in series [4] were 31% and 42%, respectively. Besides, the Selectivity ratio in the series with UT7 came to 34.

`O=S(=O)(N[C@@H]1CCC[C@@H](c2nnc3cnc4[nH]ccc4n23)C1)C1CC1` (racemic): in the series with UT7, the Selectivity ratio is > 10.

The compound `c1cc2c(ncc3nnc(C4CCCCC4)n32)[nH]1` showed a Cmax in series [3] of 170 ng/mL. In addition, in series [5], the AUC(0-inf) came to 280 ng·h/mL.

`O=S(=O)(N[C@H]1CC[C@@H](c2nnc3cnc4[nH]ccc4n23)C1)C1CCCC1`: the figures for the remaining at 25 min, 1 µM in series [1] and in series [4] were 68% and 90%, respectively. In addition, the Selectivity ratio in the series with UT7 was found to be 100.

Take `CS(=O)(=O)N[C@H]1CC[C@@H](c2nnc3cnc4[nH]ccc4n23)C1`: the Selectivity ratio in the series with UT7 came out at 34.

`O=S(=O)(N[C@H]1CC[C@@H](c2nnc3cnc4[nH]ccc4n23)C1)c1cccc(Cl)c1`: the remaining at 25 min, 1 µM turned out to be 6% in series [1] and 8% in series [4]. In addition, in the series on UT7, the Selectivity ratio was found to be 54.

In the case of `COc1ccc(S(=O)(=O)N[C@H]2CC[C@@H](c3nnc4cnc5[nH]ccc5n34)C2)cc1`, the figures for the remaining at 25 min, 1 µM in series [1] and in series [4] were 61% and 35%, respectively. For the same compound, the Selectivity ratio in the series on UT7 is 26.
